Each structure is given as a SMILES string. Where only a bound is given, the exact number is not on record here.

Series [1] can be described thus: Lipophilicity, log P at pH 7.4. The series is classed as physicochemical. The conditions noted are these: buffer. In short, it runs like this:
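Radiolabelled nucleoside (20 μL in water) was partitioned between 3 g 1-octanol and 3 g 0.1 M NaH2PO4 buffer, pH 7.4. The mixture was vortexed 3 min at room temperature, then centrifuged 5 min. Weighed 0.5 g samples of each layer were gamma counted, and the octanol layer was repartitioned until values were consistent. log P was taken as the log of the ratio of cpm/g octanol to cpm/g buffer. Triplicate, repeated three times.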

For series [2], the system named is RG2. Kind of series: Selectivity index, ratio of cellular uptake in HSV1-tk gene overexpressing RG2TK+ cells to cellular uptake in RG2 cells. The series is classed as functional, Rattus norvegicus. In short, it runs like this:
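Tracer uptake measured in parallel in HSV1-tk-transduced RG2TK+ and wild-type RG2 glioma cells: 37 °C, serum-free medium, ~0.2 MBq 18F-tracer. Activity was gamma counted and normalized to viable cells and dose. The index is the average ratio of accumulation in RG2TK+ to accumulation in RG2.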

Series [3] in a line: Cellular uptake in HSV1-tk gene overexpressing RG2TK+ cells assessed per 10^6 cells at 0.2 MBq after 2 hrs. As to conditions: rat. The series is classed as ADME. In short, it runs like this:
(§1)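 RG2 rat glioma cells transduced with HSV1-tk (kept in G418 250 mg/L), 5 × 10^5 cells/well, grown 24 h, then incubated at 37 °C in serum-free medium with ~0.02 MBq [125I]FIAU or ~0.2 MBq 18F-tracer. Sampled at 5–120 min. After cold PBS washes and trypsinization, cell-bound activity was gamma counted and normalized to viable (trypan blue) cells and to total dose. Mean ± S.D., ≥3 experiments in duplicate.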

Series [4] concerns RG2. Kind of series: Cellular uptake in RG2 cells assessed per 10^6 cells at 0.2 MBq after 2 hrs. The series is classed as ADME, cell-based. As to conditions: rat, rg2, 2 h. The method in brief: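 Wild-type RG2 rat glioma monolayers (5 × 10^5 cells/well, 24 h growth) were incubated at 37 °C in 0.5 mL serum-free medium with about 0.2 MBq (5 μCi) of 18F-labelled nucleoside (SA 18.5–925 GBq/μmol). After 2 h they were washed with cold PBS, trypsinized and viable cells counted by trypan blue. Gamma counts (400–1600 keV) were normalized to viable cell number and to total activity, expressed as % per 10^6 cells. Three or more experiments, each in duplicate.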

Series [5] is described as follows: Cytotoxicity against HSV1-tk gene overexpressing RG2TK+ cells after 72 hrs by MTT assay. The conditions noted are these: rat. The class given is cell-based. In short, it runs like this:
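RG2TK+ cells (HSV1-tk-transduced rat glioma) seeded at 1.5 × 10^3 cells/well overnight, then exposed to drug at 0.001–1000 μmol/L in quadruplicate for 72 h at 37 °C. MTT (1 mg/mL) added for 3 h; formazan dissolved in DMSO and read at 490 nm (650 nm reference). Blanks subtracted; growth given as % of untreated control. CC50 reported as mean ± S.E.M. of three experiments in duplicate.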
For orientation: Tetrazolium dyes change colour on reduction, which living cells bring about.

Series [6] has as its system RG2. Nature of the series: Cytotoxicity against RG2 cells after 72 hrs by MTT assay. The series is classed as cell-based. The conditions noted are these: rat, rg2, 72 h. In short, it runs like this: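 RG2 cells were seeded at 1.5 × 10^3/well, left overnight, then exposed to drug at 0.001–1000 μmol/L in culture medium, in quadruplicate, for 72 h at 37 °C. MTT (1 mg/mL) was added for 3 h and the formazan dissolved in DMSO. Absorbance was read at 490 nm with a 650 nm reference, blank subtracted, and growth given as % of untreated control. CC50 was taken as mean of three experiments.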

Series [7] in a line: Inhibition of [125I]FIAU uptake in RG2TK+ cells overexpressing HSV1-tk gene. The class given is functional, cell-based. As to conditions: Rattus norvegicus. The method in brief:
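HSV1-tk-expressing RG2TK+ glioma cells incubated 2 h with [125I]FIAU plus inhibitor at 0–300 μM. Cell-associated radioactivity measured. IC50 is the concentration giving 50% inhibition of [125I]FIAU uptake; mean ± S.D. of at least three experiments in duplicate.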

Series [8] in a line: Cellular uptake in HSV1-tk gene overexpressing RG2TK+ cells assessed per 10^6 cells at 0.02 MBq after 2 hrs. The class given is ADME. As to conditions: rat. The method in brief: as §1
Series [9] concerns RG2. Kind of series: Cellular uptake in RG2 cells assessed per 10^6 cells at 0.02 MBq after 2 hrs. The class given is ADME, cell-based. As to conditions: rat, rg2, 2 h. In short, it runs like this: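 Wild-type RG2 rat glioma monolayers (5 × 10^5 cells/well, grown 24 h at 37 °C in DMEM, 10% FBS) washed with warm PBS, then incubated at 37 °C in 0.5 mL serum-free medium with about 0.02 MBq [125I]FIAU (SA 2,200 Ci/mmol). After 2 h, cells were washed with cold PBS, trypsinized and counted for viability by trypan blue. Cell-associated gamma counts were normalized to viable cells and to activity added, given as % per 10^6 cells. Three or more experiments, each in duplicate.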

Broadly, the logD is the decadic logarithm of the distribution of all forms, ionised or not, between an organic phase and buffer at a given pH. Turning to `O=c1[nH]c(=O)n([C@@H]2O[C@H](CO)[C@@H](O)[C@@H]2F)cc1/C=C/[123I]`, the logD in [1] is 1.24.

In the case of `O=c1[nH]c(=O)n([C@H]2C[C@H](O)[C@@H](CO)O2)cc1CCCCC[18F]`, the Ratio in series [2] is listed as 19.9. Besides, the Drug uptake in series [3] worked out at 4.4%; in series [4], 0.23%. In addition, the logD in series [1] turned out to be 0.23.

As a reminder, the CC50 is the concentration that lowers cell viability or growth by half. A low value points to greater toxicity to the cells. For the compound `Nc1nc(O)c2ncn(COC(CO)CO)c2n1` [GANCICLOVIR], the CC50 was found to be 5.86 µM in [5] and 377 µM in series [6].

In [1], `O=c1[nH]c(=O)n([C@@H]2O[C@H](CO)[C@@H](O)[C@H]2F)cc1/C=C/[123I]` came in with a logD of 1.22.

In general, IC50 refers to the concentration at which inhibition is half-maximal. As for `O=c1[nH]c(=O)n([C@@H]2O[C@H](CO)[C@@H](O)[C@@H]2F)cc1I` [FIALURIDINE], the CC50 in [5] was determined as 0.79 µM; in [6], 80 µM. Further, the IC50 in [7] amounted to 0.7 µM.

For `O=c1[nH]c(=O)n([C@H]2C[C@H](O)[C@@H](CO)O2)cc1CCCC[18F]`, the Ratio in series [2] turned out to be 14.9. In addition, the results for the Drug uptake in [3] and in series [4] were 8.4% and 0.59%, respectively. The compound also showed a logD in series [1] of -0.24.

`O=c1[nH]c(=O)n([C@H]2C[C@H](O)[C@@H](CO)O2)cc1CCC[18F]`: the Ratio in [2] amounted to 20.5. The Drug uptake was determined as 8.2% in [3] and 0.41% in [4]. In addition, in series [1], the logD was -0.57.

Turning to `O=c1[nH]c(=O)n([C@@H]2O[C@H](CO)[C@@H](O)[C@@H]2F)cc1CCCF`, the CC50 in series [5] came out at 209 µM; in [6], 121 µM. In [7], this compound yielded an IC50 of 51.2 µM.

`O=c1[nH]c(=O)n([C@H]2C[C@H](O)[C@@H](CO)O2)cc1CCCCF`: the 50% cytotoxic concentration (CC50) in series [5] and in series [6] was over 800 µM throughout. For the same compound, the IC50 in series [7] was 34.5 µM.

Regarding `O=c1[nH]c(=O)n([C@@H]2O[C@H](CO)[C@@H](O)[C@@H]2F)cc1CCCCCF`, the 50% cytotoxic concentration (CC50) in series [5] is 375 µM; in [6] it was over 1000 µM. The compound further gave an IC50 in series [7] of 22.9 µM.

In the case of `O=c1[nH]c(=O)n([C@H]2C[C@H](O)[C@@H](CO)O2)cc1CCCF`, the CC50 in [5] was over 1000 µM; in series [6] it was over 450 µM. Besides, in series [7], the IC50 came out at 7.6 µM.

Regarding `O=c1[nH]c(=O)n([C@@H]2O[C@H](CO)[C@@H](O)[C@@H]2F)cc1CCCC[18F]`, the Ratio in series [2] is 7.8. Besides, the Drug uptake in [3] was 3.7%; in series [4], 0.66%. In addition, the logD in series [1] is 0.27.

Regarding `O=c1[nH]c(=O)n([C@@H]2O[C@H](CO)[C@@H](O)[C@@H]2F)cc1CCCCC[18F]`, in [2], the Ratio turned out to be 5.5. Moreover, the Drug uptake in [3] is 1.2%; in series [4], 0.24%. The logD in [1] was determined as 0.74.

As for `O=c1[nH]c(=O)n([C@H]2C[C@H](O)[C@@H](CO)O2)cc1CCCCCF`, the CC50 in series [5] was over 650 µM; in series [6], over 750 µM. Moreover, half-maximal inhibition in [7] (IC50) was put at 36.8 µM.

For `O=c1[nH]c(=O)n([C@@H]2O[C@H](CO)[C@@H](O)[C@@H]2F)cc1CCCCF`, the cytotoxic concentration (CC50) in series [5] turned out to be 346 µM; in [6] it was 355 µM. Besides, it took 23 µM to reach half-maximal inhibition in series [7] (IC50).

For `O=c1[nH]c(=O)n([C@@H]2O[C@H](CO)[C@@H](O)[C@@H]2F)cc1[125I]`, the Drug uptake was 29.4% in [8] and 3.4% in series [9]. In [2], the Ratio is 9.9. The pH-dependent lipophilicity (logD) in series [1] came to 0.05.

In the case of `O=c1[nH]c(=O)n([C@@H]2O[C@H](CO)[C@@H](O)[C@@H]2F)cc1CCC[18F]`, in series [2], the Ratio was 5. The Drug uptake in series [3] worked out at 1.9%; in series [4] it was 0.38%. Besides, the logD in series [1] is -0.12.

For the origin of these results see ChEMBL document CHEMBL1140131, “Synthesis and in vitro evaluation of 5-[(18)f]fluoroalkyl pyrimidine nucleosides for molecular imaging of herpes simplex virus type 1 thymidine kinase reporter gene expression” (J Med Chem, 2008).
